Data set [1] relates to HepG2. As to the kind of experiment: Antioxidant activity in human HepG2 cells assessed as decrease in FFA-induced oxidatively stress by measuring NO production using DAF-2 by H2DCFDA dye based fluorescence assay relative to control. The class given is functional. Further details: concentration or dose not given beside the values. The gist of the method:
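Palmitate (100 µmol/L)-BSA stressed HepG2 with glycomimetics 1 µmol/L (3 h co-treatment or 12 h pretreatment). For NO: L-arginine 100 µmol/L for 5 min at 37 °C, DAF-2 0.1 µmol/L for 2 min, then A23187 for 30 min; ex 485/em 540 nm, autofluorescence subtracted. L-NAME 100 µmol/L in some runs. ROS: CM-H2DCFDA 10 µmol/L, 30 min, 37 °C, ex 490/em 540 nm.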

Data set [2] has as its target T1, Nitric oxide synthase 3 (Homo sapiens) (UniProt P29474).
T1 sequence (whole entry): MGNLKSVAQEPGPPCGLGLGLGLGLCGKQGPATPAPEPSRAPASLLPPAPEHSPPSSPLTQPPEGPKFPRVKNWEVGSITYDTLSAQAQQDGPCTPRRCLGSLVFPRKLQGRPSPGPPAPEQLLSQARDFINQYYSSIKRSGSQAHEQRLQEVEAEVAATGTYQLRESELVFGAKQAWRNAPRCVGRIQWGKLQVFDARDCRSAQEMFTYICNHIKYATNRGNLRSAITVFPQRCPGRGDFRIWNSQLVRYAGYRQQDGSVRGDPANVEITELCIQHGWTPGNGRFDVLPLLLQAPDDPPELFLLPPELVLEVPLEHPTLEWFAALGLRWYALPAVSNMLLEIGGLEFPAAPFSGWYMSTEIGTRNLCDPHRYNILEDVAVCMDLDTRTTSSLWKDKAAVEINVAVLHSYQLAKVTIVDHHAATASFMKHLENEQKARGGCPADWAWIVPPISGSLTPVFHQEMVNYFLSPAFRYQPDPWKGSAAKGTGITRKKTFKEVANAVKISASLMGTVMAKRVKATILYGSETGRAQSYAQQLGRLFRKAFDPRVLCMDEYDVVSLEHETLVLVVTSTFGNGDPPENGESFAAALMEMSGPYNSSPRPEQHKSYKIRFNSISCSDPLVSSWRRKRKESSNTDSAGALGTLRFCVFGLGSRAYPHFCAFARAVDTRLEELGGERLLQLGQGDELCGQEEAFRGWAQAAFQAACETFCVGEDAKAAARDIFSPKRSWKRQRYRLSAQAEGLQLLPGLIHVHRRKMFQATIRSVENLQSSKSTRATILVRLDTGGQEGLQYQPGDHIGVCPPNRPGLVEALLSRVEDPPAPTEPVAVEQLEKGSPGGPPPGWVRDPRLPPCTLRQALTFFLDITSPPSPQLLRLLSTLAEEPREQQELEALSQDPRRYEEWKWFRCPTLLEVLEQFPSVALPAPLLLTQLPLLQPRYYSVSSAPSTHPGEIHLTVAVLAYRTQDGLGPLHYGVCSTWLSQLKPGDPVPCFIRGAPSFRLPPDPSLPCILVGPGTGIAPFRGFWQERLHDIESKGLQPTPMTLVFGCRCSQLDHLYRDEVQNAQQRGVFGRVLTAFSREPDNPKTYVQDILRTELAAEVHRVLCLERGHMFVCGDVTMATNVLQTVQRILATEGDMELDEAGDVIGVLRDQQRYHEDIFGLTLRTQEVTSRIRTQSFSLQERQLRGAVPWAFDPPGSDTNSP
As to the kind of experiment: Induction of eNOS phosphorylation in FFA-induced oxidatively stress human HepG2 cells by Western blot analysis relative to control. On the set-up: concentration or dose not given beside the values. A digest of the protocol:
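HepG2 stressed with palmitate 100 µmol/L-BSA plus glycomimetics 1 µmol/L. Lysed in RIPA, 30 µg protein by SDS-PAGE onto PVDF. Blocked 1 h in 5% milk/TBS-T; rabbit anti-phospho-eNOS overnight at 4 °C, HRP secondary 1 h at RT, ECL detection. Signal quantified by densitometry.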

The subject of data set [3] is HepG2. Kind of data set: Antioxidant activity in human HepG2 cells assessed as decrease in FFA-induced ROS production after 24 hrs by ethidium/DAPI based fluorescence assay relative to control. It is filed as functional. A digest of the protocol:
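Cells in serum-free DMEM with 2% fatty-acid-free BSA or palmitate-BSA (100 µmol/L) plus glycomimetics (1 or 10 µmol/L) for 24 h. Then 10 µmol/L dihydroethidium in Hepes-buffered solution for 30 min, DAPI 0.3 µmol/L counterstain. Fluorescence microscopy with constant imaging settings; ROS taken as ethidium/DAPI fluorescence ratio.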

Data set [4] relates to HepG2. As to the kind of experiment: Antioxidant activity in human HepG2 cells assessed as decrease in FFA-induced NADPH oxidase activity by lucigenin-enhanced chemiluminescence based scintillation counting method relative to control. The class given is functional. The gist of the method:
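HepG2 cells given FFA-BSA (palmitate 100 µmol/L) with glycomimetics 1 µmol/L for 3 h, or 12 h pretreatment then 3 h palmitate. Homogenized in 20 mmol/L H2KPO4/1 mmol/L EDTA with protease inhibitors. 50 µg protein with NADPH 100 µmol/L and lucigenin 5 µmol/L; luminescence over 200 s. Basal activity subtracted; expressed as RLU/min/µg protein.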

Data set [5] in a line: Chemical stability of compound. It is filed as physicochemical.
The nature of data set [6]: Metabolic stability in mouse liver microsomes assessed as half life at 3 uM measured up to 45 mins in presence of NADPH by LC-MS/MS analysis. It is filed as ADME, Microsome. The gist of the method:
(§1)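 Pooled liver microsomes 0.5 mg/mL protein in 0.1 M phosphate pH 7.4 with compound 3 µM (0.25% DMSO), prewarmed at 37 °C. Started with NADPH 1 mM; sampled at 0, 5, 15, 30, 45 min into methanol. Minus-NADPH control at 45 min; single incubations. t½ = 0.693/k; CLint = V×0.693/t½ in µL/min/mg protein.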
A general note: Microsomes from liver hold many membrane-bound enzymes, among them those of drug oxidation.

Data set [7] in a line: Metabolic stability in mouse liver microsomes assessed as intrinsic clearance at 3 uM measured up to 45 mins in presence of NADPH by LC-MS/MS analysis. The following applies: read-out: CLH. The class given is ADME, Microsome. A digest of the protocol:
as §1

The test system of the next data set is HepG2 (Homo sapiens). As to the kind of experiment: Cytotoxicity against HepG2 cells assessed as reduction in cell viability incubated for 72 hrs by MTT assay. The following applies: hepg2, 72 h. In general terms: Formazan colour is commonly taken as a measure of viable cells.
A short description of data set [8]: Metabolic stability in rat liver microsomes assessed as half life at 3 uM measured up to 45 mins in presence of NADPH by LC-MS/MS analysis. It is filed as ADME, Microsome. The gist of the method:
as §1

A short description of data set [9]: Kinetic solubility of compound in PBS at pH 7.4 incubated for 2 hrs by turbidometric analysis. The class given is physicochemical. The following applies: read-out: Kinetic_solubility. The gist of the method: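 DMSO solutions diluted 1 in 100 into 0.01 M PBS pH 7.4 (final 1% DMSO) to give 1–100 µM; 7 replicate wells. Incubated 2 h at 37 °C, absorbance read at 620 nm. Solubility estimated as the concentration raising absorbance above vehicle.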

Data set [10] is described as follows: Metabolic stability in rat liver microsomes assessed as intrinsic clearance at 3 uM measured up to 45 mins in presence of NADPH by LC-MS/MS analysis. The following applies: read-out: CLH. It is filed as ADME, Microsome. A digest of the protocol: as §1
In data set [11] the test system is HepG2. As to the kind of experiment: Cytotoxicity against human HepG2 cells assessed as reduction in cell viability incubated for 72 hrs by MTT assay. The class given is cell-based. The following applies: hepg2, 72 h. The gist of the method:
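HepG2 plated 24 h before dosing. Compound at 8 concentrations in triplicate, serially diluted in 0.5% DMSO growth medium, for 72 h. MTT loaded 1 h before end; solubilised in DMSO, read at 570 nm. Significance limits come from vehicle wells. Minimum effective concentration taken from the lowest concentration exceeding significance; AC50 fitted when dose-response is clear.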

Data set [12] deals with Voltage-gated inwardly rectifying potassium channel KCNH2 (Homo sapiens, UniProt Q12809). As to the kind of experiment: Inhibition of recombinant human ERG expressed in CHO cells at -80 mV holding potential by automated patch clamp method. It is filed as cell-based. The gist of the method:
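hERG-CHO cells on automated IonWorks patch clamp at room temperature. Extracellular DPBS pH 7.2, HEPES-buffered intracellular solution, amphotericin B perforation. Compounds typically at 0.008–25 µM (5-fold steps, final DMSO 0.25%), 300 s exposure, 4 replicate wells. Response is post/pre current ×100; IC50 from Hill fit.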
(In general: The patch-clamp technique gives a direct electrical read-out from membranes.)

The term half-life denotes the time needed for the level to fall by half in the phase considered. A word on the IC50: it is the concentration needed to halve the response being measured.

Voltage-gated inwardly rectifying potassium channel KCNH2, sequence (Q12809 whole entry): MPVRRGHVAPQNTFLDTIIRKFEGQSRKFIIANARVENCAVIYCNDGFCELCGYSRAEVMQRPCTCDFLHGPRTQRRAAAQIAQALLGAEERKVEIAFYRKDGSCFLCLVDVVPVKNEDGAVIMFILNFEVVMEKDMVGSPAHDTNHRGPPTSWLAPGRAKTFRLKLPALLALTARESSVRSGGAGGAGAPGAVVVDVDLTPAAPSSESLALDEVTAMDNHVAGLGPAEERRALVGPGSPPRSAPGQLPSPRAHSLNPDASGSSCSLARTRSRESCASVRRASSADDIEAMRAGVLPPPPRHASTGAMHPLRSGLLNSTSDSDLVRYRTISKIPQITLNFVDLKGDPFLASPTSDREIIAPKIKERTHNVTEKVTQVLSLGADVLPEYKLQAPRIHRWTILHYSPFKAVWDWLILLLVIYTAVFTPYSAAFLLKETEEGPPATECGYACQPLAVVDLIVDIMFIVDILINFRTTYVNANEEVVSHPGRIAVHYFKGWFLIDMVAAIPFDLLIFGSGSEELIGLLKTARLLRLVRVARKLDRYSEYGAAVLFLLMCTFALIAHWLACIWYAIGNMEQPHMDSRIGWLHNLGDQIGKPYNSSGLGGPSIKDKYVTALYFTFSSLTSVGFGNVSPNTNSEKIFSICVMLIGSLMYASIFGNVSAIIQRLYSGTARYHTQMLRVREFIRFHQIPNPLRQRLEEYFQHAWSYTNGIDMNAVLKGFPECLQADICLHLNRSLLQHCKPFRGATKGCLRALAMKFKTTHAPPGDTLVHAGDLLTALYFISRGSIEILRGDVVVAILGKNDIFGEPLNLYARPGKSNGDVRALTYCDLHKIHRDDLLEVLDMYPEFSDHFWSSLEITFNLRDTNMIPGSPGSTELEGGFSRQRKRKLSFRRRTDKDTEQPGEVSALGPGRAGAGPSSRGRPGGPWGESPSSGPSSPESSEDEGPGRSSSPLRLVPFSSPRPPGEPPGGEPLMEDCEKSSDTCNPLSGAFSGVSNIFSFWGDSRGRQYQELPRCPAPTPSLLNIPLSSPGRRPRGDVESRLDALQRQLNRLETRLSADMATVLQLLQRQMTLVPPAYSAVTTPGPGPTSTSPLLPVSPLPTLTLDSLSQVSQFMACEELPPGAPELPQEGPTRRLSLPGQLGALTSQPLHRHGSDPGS

On to `O=C([O-])c1cc(OC[C@@H](O)CO)ccc1OC[C@H](O)CO.[Na+]` (mixture of isomers), for which the Activity was 52% in the data set on HepG2 [1] and 294% in data set [2]. Further, the “inhibition (INH)” value was 19% in the data set on HepG2 [3] and 27% in the data set with HepG2 [4].
`COC(=O)c1cc(OC[C@@H](COS(=O)(=O)[O-])OS(=O)(=O)[O-])ccc1OC[C@H](COS(=O)(=O)[O-])OS(=O)(=O)[O-].[Na+].[Na+].[Na+].[Na+]`: the Activity is 110% in the data set on HepG2 [1], 342% in [2], “Non-Toxic” in the data set with HepG2 (Homo sapiens) and “Non-Toxic” in the data set on HepG2 [11]. The Stabilty result in data set [5] is given as “Stable”. The half-life at 3 µM in data set [6] is 1840 min; in data set [8], 145 min. Moreover, the results for the microsomal CLint at 3 µM in [7] and in [10] were 0.755 µL/min/mg and 9.56 µL/min/mg, respectively. Besides, the “inhibition (INH)” value in the data set with HepG2 [3] is listed as 28%; in the data set on HepG2 [4] it was 29%. Moreover, the solubility kinetic at 2 h in data set [9] is over 100 µM.
With `COC(=O)c1cc(OC[C@@H](COS(=O)(=O)[O-])OS(=O)(=O)[O-])ccc1OCCCCOS(=O)(=O)[O-].[Na+].[Na+].[Na+]`, the Activity was 63% in the data set with HepG2 [1], 397% in data set [2], “Non-Toxic” in the data set with HepG2 (Homo sapiens) and “Non-Toxic” in the data set with HepG2 [11]. In addition, in data set [5], the Stabilty result is reported as “Stable”. Also, the “inhibition (INH)” value in the data set on HepG2 [3] worked out at 39%; in the data set with HepG2 [4], 27%.
On to `COC(=O)c1cc(OC[C@H](COS(=O)(=O)[O-])OS(=O)(=O)[O-])ccc1OCCCCOS(=O)(=O)[O-].[Na+].[Na+].[Na+]`, for which the Activity in the data set with HepG2 [1] was 52%; in [2], 613%; in the data set on HepG2 (Homo sapiens), “Non-Toxic”; in the data set on HepG2 [11] it was “Non-Toxic”. In addition, the Stabilty result in data set [5] is listed as “Stable”. Moreover, the figures for the “inhibition (INH)” value with HepG2 [3] and in the data set on HepG2 [4] were 23% and 31%, respectively.
As for `COC(=O)c1cc(OC[C@H](COS(=O)(=O)[O-])OS(=O)(=O)[O-])ccc1OC[C@@H](COS(=O)(=O)[O-])OS(=O)(=O)[O-].[Na+].[Na+].[Na+].[Na+]`, the Activity with HepG2 [1] was 62%; in data set [2], 318%; with HepG2 (Homo sapiens) it was “Non-Toxic”; in the data set on HepG2 [11], “Non-Toxic”. Moreover, in [5], the Stabilty entry is reported as “Stable”. Moreover, in data set [12], the IC50 was over 25 µM. Also, the half-life at 3 µM in data set [6] amounted to 482 min; in data set [8] it was 2140 min. Also, the microsomal CLint at 3 µM in [7] was 2.88 µL/min/mg; in data set [10], 0.649 µL/min/mg. For the same molecule, the “inhibition (INH)” value with HepG2 [3] was 29%; with HepG2 [4] it was 31%. Further, in data set [9], the solubility kinetic at 2 h is over 100 µM.
`COC(=O)c1cc(OC[C@H](O)CO)ccc1OC[C@@H](O)CO` (mixture of isomers): the Activity in the data set with HepG2 [1] was 46%; in [2], 286%. Besides, the “inhibition (INH)” value stood at 36% in the data set with HepG2 [3] and 26% in the data set on HepG2 [4].
Taken in the same sequence, the figures for `O=C([O-])c1cc(OC[C@H](O)CO)ccc1OC[C@@H](O)CO.[Na+]` (mixture of isomers) were 41%, 312%, 23% and 21%.

The record behind these values is ChEMBL document CHEMBL4732020, “The modulatory role of sulfated and non-sulfated small molecule heparan sulfate-glycomimetics in endothelial dysfunction: absolute structural clarification, molecular docking and simulated dynamics, SAR analyses and ADMET studies” (RSC Med Chem, 2021).
